Measured values published in ChEMBL document CHEMBL4699576, “Oxidized Juncuenin B Analogues with Increased Antiproliferative Activity on Human Adherent Cell Lines: Semisynthesis and Biological Evaluation” (J Nat Prod, 2020).
Values belong to the compound of their own block, whether it stands above or below them. The source made the active and inactive calls. No cut-off for these calls is given here.

Columns and labels:
[1] = system: A2780; test: Antiproliferative activity against human A2780 cells assessed as reduction in cell viability at 0.1 to 30 uM after 72 hrs by MTT assay; format: functional, cell-based; details: dose microM 0.1-30, time 72.0 hrs
How it was run: (§1)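 Cells were grown in MEM with 10% FBS, 1% nonessential amino acids and 1% penicillin–streptomycin–amphotericin B at 37 °C in humidified 5% CO2. They were seeded at 5000 cells/well and exposed to 0.1–30 μM compound for 72 h. MTT (5 mg/mL solution) was added for 4 h, and formazan was dissolved in DMSO and read at 545 nm against untreated cells. IC50 values came from normalized sigmoidal dose–response fits.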

[2] = system: C-33-A; test: Antiproliferative activity against human C33A cells assessed as reduction in cell viability at 0.1 to 30 uM after 72 hrs by MTT assay; format: functional, cell-based; details: dose microM 0.1-30, time 72.0 hrs
How it was run: (§2)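 C33A cells were kept in MEM with 10% FBS, 1% nonessential amino acids and 1% penicillin–streptomycin–amphotericin B at 37 °C under 5% CO2. They were seeded at 10 000 cells/well and treated with 0.1–30 μM for 72 h. MTT (5 mg/mL solution) was added for 4 h, and formazan was dissolved in DMSO and read at 545 nm against untreated controls. IC50 values came from normalized sigmoidal curve fits.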

[3] = system: SiHa; test: Antiproliferative activity against human SiHa cells assessed as reduction in cell viability at 0.1 to 30 uM after 72 hrs by MTT assay; format: functional, cell-based; details: dose microM 0.1-30, time 72.0 hrs; how it was run: as §1
[4] = system: HeLa; test: Antiproliferative activity against human HeLa cells assessed as reduction in cell viability at 0.1 to 30 uM after 72 hrs by MTT assay; details: dose microM 0.1-30, time 72.0 hrs
[5] = system: NIH3T3; test: Antiproliferative activity against mouse NIH/3T3 cells assessed as reduction in cell viability at 0.1 to 30 uM after 72 hrs by MTT assay; format: functional, cell-based; details: dose microM 0.1-30, time 72.0 hrs; how it was run: as §1
[6] = system: MCF7; test: Antiproliferative activity against human MCF7 cells assessed as reduction in cell viability at 0.1 to 30 uM after 72 hrs by MTT assay; details: dose microM 0.1-30, time 72.0 hrs
[7] = system: NIH3T3; test: Antiproliferative activity against mouse NIH/3T3 cells assessed as reduction in cell viability after 72 hrs by MTT assay; format: functional, cell-based; details: NIH3T3, 72 h; how it was run: as §1
[8] = system: MCF7; test: Antiproliferative activity against human MCF7 cells assessed as reduction in cell viability after 72 hrs by MTT assay; format: functional, cell-based; details: MCF7, 72 h; how it was run: as §1
[9] = system: HeLa; test: Antiproliferative activity against human HeLa cells assessed as reduction in cell viability after 72 hrs by MTT assay; format: functional, cell-based; how it was run: as §1
[10] = system: A2780; test: Antiproliferative activity against human A2780 cells assessed as reduction in cell viability after 72 hrs by MTT assay; format: functional, cell-based; details: A2780, 72 h; how it was run: as §1
[11] = system: C-33-A; test: Antiproliferative activity against human C33A cells assessed as reduction in cell viability after 72 hrs by MTT assay; format: functional, cell-based; how it was run: as §2
[12] = system: T47D; test: Antiproliferative activity against human T47D cells assessed as reduction in cell viability at 0.1 to 30 uM after 72 hrs by MTT assay; format: functional, cell-based; details: dose microM 0.1-30, time 72.0 hrs; how it was run: as §1
[13] = system: T47D; test: Antiproliferative activity against human T47D cells assessed as reduction in cell viability after 72 hrs by MTT assay; format: functional, cell-based; how it was run: as §1
[14] = system: SiHa; test: Antiproliferative activity against human SiHa cells assessed as reduction in cell viability after 72 hrs by MTT assay; format: functional, cell-based; how it was run: as §1
[15] = system: SGC-7901; test: Antiproliferative activity against human SGC-7901 cells assessed as reduction in cell viability after 48 hrs by Alamar Blue assay; format: functional, cell-based; details: SGC-7901, 48 h
[16] = system: AGS; test: Antiproliferative activity against human AGS cells assessed as reduction in cell viability after 48 hrs by Alamar Blue assay; format: functional, cell-based
[17] = system: MDA-MB-231; test: Antiproliferative activity against human MDA-MB-231 cells assessed as reduction in cell viability after 72 hrs by MTT assay; format: functional, cell-based; details: MDA-MB-231, 72 h
[18] = Selectivity ratio of IC50 for antiproliferative activity against human T47D cells to IC50 for antiproliferative activity against human MCF7 cells; format: functional

Compound: C=CC1=C(C)C(=O)C=C2c3ccc(O)c(C)c3CC[C@]21OCC
Activity [1]: inactive
Activity [2]: inactive
Activity [3]: inactive
Activity [4]: inactive

Compound: C=Cc1c(C)c(O)cc2c3c(ccc12)C(C)(OCC)C(=O)C=C3 (racemic)
Activity [1]: inactive
Activity [5]: inactive
Activity [2]: inactive
Activity [6]: inactive
Activity [4]: inactive

IC50 [8]: 6.2 µM
IC50 [9]: 0.9 µM
IC50 [10]: 8.7 µM
Compound: C=CC1=C(C)C(=O)C=C2c3ccc(O)c(C)c3CC[C@@]21OC
IC50 [7]: 25.8 µM
IC50 [11]: 5.3 µM
Activity [12]: Active
Activity [4]: Active

Compound: C=CC1=C2CCc3c(ccc(O)c3C)C2=CC(=O)C1(C)OCC (racemic)
Activity [1]: inactive
Activity [5]: inactive
Activity [2]: inactive
Activity [6]: inactive
Activity [4]: inactive

IC50 [13]: 15 µM
Compound: C=CC1=C(C)C(=O)C=C2C3=C(CC[C@]21OC)[C@@](C)(OC)C(=O)C=C3 (stereo in doubt)
IC50 [7]: > 30 µM
IC50 [14]: 20 µM

Compound: C=CC1=C(C)C(=O)C=C2C3(OC)C=CC(=O)C(C)=C3CCC21OC (racemic; 2a)
Activity [1]: inactive
Activity [5]: inactive
Activity [2]: inactive
Activity [6]: inactive
Activity [4]: inactive

IC50 [13]: 15 µM
Compound: C=CC1=C(C)C(=O)C=C2C3=C(CC[C@]21OC)[C@](C)(OC)C(=O)C=C3 (stereo in doubt)
IC50 [14]: 20 µM

Compound: C=Cc1c(C)c(O)c(OC)c2c3c(ccc12)C(C)(OC)C(=O)C=C3 (racemic)
Activity [1]: inactive
Activity [5]: inactive
Activity [2]: inactive
Activity [6]: inactive
Activity [4]: inactive

Compound: C=CC1=C(C)C(=O)C=C2C3=C(CCC21OCC)C(C)(OCC)C(=O)C=C3 (racemic; 6b)
Activity [1]: Active
Activity [5]: Active
Activity [2]: Active
Activity [6]: Active
Activity [4]: Active

IC50 [10]: 7.7 µM
IC50 [13]: 15 µM
Compound: C=CC1=C(C)C(=O)C=C2C3=C(CC[C@@]21OC)[C@](C)(OC)C(=O)C=C3 (stereo in doubt)
IC50 [7]: 21.6 µM
IC50 [11]: 5.3 µM
IC50 [14]: 20 µM
Activity [12]: Active
Activity [4]: Active

Compound: C=CC1=C(C)C(=O)C=C2C3(OCC)C=CC(=O)C(C)=C3CCC21OCC (racemic)
Activity [1]: inactive
Activity [5]: inactive
Activity [2]: inactive
Activity [6]: inactive
Activity [4]: inactive

Compound: C=Cc1cc(O)cc2ccc3c(C)c(O)ccc3c12
IC50 [15]: 35.9 µM
IC50 [16]: 32.9 µM

IC50 [9]: 3.7 µM
IC50 [10]: 2.8 µM
IC50 [13]: 8.8 µM
Compound: C=CC1=C(C)C(=O)C=C2c3ccc(O)c(C)c3CC[C@@]21OCC
IC50 [7]: > 30 µM
IC50 [11]: 4.9 µM
Activity [12]: Active
Activity [3]: inactive
Activity [6]: Active
Activity [4]: Active

Compound: C=CC1=C(C)C(=O)C=C2C3=C(CCC21OCC)C(C)(OCC)C(=O)C=C3 (racemic; 6a)
Activity [1]: Active
Activity [5]: Active
Activity [2]: Active
Activity [6]: Active
Activity [4]: Active

Compound: C=CC1=C(C)C(=O)C=C2C3(OC)C=CC(=O)C(C)=C3CCC21OC (racemic; 2b)
Activity [1]: inactive
Activity [5]: inactive
Activity [2]: inactive
Activity [6]: inactive
Activity [4]: inactive

IC50 [17]: 9.4 µM
IC50 [8]: 11.7 µM
IC50 [9]: 2.9 µM
IC50 [10]: 7.3 µM
Compound: C=Cc1c(C)c(O)cc2c1CCc1c-2ccc(O)c1C
IC50 [7]: > 30 µM
Ratio IC50 [18]: 2.5

IC50 [13]: 15 µM
Compound: C=CC1=C(C)C(=O)C=C2C3=C(CC[C@@]21OC)[C@@](C)(OC)C(=O)C=C3 (stereo in doubt)
IC50 [14]: 20 µM

Compound: C=CC1=C(C)C(=O)C=C2c3ccc(O)c(C)c3CC[C@]21OC
Activity [1]: inactive
Activity [2]: inactive
Activity [6]: inactive
Activity [4]: inactive

Compound: C=CC1=C(C)C(=O)C(OCCCC)(OCCCC)c2c1ccc1c2C=CC(=O)C1(C)OCCCC (racemic)
Activity [1]: inactive
Activity [5]: inactive
Activity [2]: inactive
Activity [6]: inactive
Activity [4]: inactive
